This is a sample that favours compounds with a hit; in the whole collection about 1.8% have one here.
SIAE inh – human SIAE inhibition, primary screen; Q9HAT2; SIAE FP-Rh probe binding, fluorescence polarization; inhibition, % at 9.66 µM; 370,000 tested, 0.69% active;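 active means inhibition above a cutoff: mean of compounds within the control limits plus 3 SD of those, cut at about 17% in these data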;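 further: 0% = plate median of compound wells and 100% = probe without SIAE protein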
Tn7 DDE FP – disrupts Tn7 cyclic peptide binding to fibrin D-Dimer-E complex; AID 720508; FP displacement of FITC-Tn7 peptide from fibrin DD(E); 0% = median of compound wells per plate; 370,000 tested, 0.13% active; P02675; inhibition, % at 8.3 µM;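 active means inhibition above the mean of compounds falling within the control limits plus 3 SD of them, cut at about 14% in these data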;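 further: 0% = plate median of compound wells and 100% = 10 µM Aha-Tn7 peptide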
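Assay system: Human fibrin DD(E) protein | Medium: Tris buffer with calcium and detergent, pH 7.8 | Reagent: 0.1 µM fluorescent Tn7 | Compound dosing: Single point at 8.3 µM | Times: 10 min preincubation, 3 h with tracer, room temperature | Detection: Fluorescence polarization of the labelled Tn7 tracer | Controls: Aha-Tn7 high control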
DDE Tn6 FP inh – DD(E)-Tn6 binding inhibition, primary FP screen. P02675. AID 720509. inhibition, % at 8.3 µM. 370,000 tested, 0.21% active. Fibrin DD(E) TRITC-Tn6 fluorescence polarization displacement;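 active means inhibition above a per-campaign cutoff: mean of compounds within control limits plus 3 SD, cut at about 15% in these data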;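 further: 0% = median of all compound wells on the plate and 100% = blocking peptide control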
HTRA1 inh – inhibitors of human serine peptidase HTRA1. Q92743. recombinant HTRA1, FP-rhodamine activity-based probe, fluorescence polarization. 340,000 tested, 0.5% active. inhibition, % at 5.96 µM. AID 504803; in the data active means inhibition above about 36%;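 further: 0% = enzyme with DMSO and 100% = wells lacking enzyme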
Target sequence (Q92743 whole entry, looked up): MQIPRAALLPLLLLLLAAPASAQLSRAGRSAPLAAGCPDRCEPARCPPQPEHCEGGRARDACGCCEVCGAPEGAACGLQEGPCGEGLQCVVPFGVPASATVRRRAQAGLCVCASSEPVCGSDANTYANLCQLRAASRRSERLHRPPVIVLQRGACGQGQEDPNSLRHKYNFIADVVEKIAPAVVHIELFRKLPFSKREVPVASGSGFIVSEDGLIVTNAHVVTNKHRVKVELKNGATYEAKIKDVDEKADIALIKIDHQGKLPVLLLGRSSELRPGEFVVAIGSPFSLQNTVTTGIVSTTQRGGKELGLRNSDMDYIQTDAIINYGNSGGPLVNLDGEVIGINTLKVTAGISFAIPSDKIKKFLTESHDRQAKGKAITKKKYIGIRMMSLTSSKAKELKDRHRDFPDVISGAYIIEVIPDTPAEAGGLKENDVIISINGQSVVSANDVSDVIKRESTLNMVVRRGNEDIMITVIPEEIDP
ABHD4 inh – inhibitors of mouse ABHD4. 370,000 tested, 0.54% active. Q8VD66. purified mABHD4, FP-Rh probe fluorescence polarization. inhibition, % at 8.92 µM. AID 720543;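 active means inhibition exceeding the mean over every tested compound plus 3 SD, cut at about 30% in these data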;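 further: 0% = plate median of compound wells and 100% = S159A mutant with DMSO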
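assay system = mABHD4 protein | compound dosing = single nominal dose of 8.92 µM, 0.89% DMSO final | read-out basis = percent inhibition of probe binding, normalized to plate controls | schedule = Enzyme–compound pre-incubation 45 min, then probe 60 min, both 25 °C | detection = fluorescence polarization, excitation 525 nm, emission 598 nm, BODIPY TMR filters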
TCR CD3 inh – human TCR-CD3 binding inhibition; TAMRA-labeled TCR probe fluorescence, biochemical; inhibition, % at 9.4 µM; 360,000 tested, 0.37% active; AID 651800; in the data active means inhibition above about 19%;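 further: recombinant mutant TCR 2C K166C tagged with TAMRA read by polarization; 0% = receptor in buffer alone and 100% = receptor with positive control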
DDE Tn6 FP ctr – counter-screen for inhibitors of Tn6 peptide binding to fibrin DD(E); shares compounds with DDE Tn6 FP inh; TRITC-Tn6 fluorescence polarization displacement; 0% = median of compound wells, not DMSO; inhibition, % at 8.3 µM; 680 tested, 2% active; AID 720621;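 active means inhibition above the mean of test compounds lying between the control limits plus 3 SD of those, cut at about 14% in these data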;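 further: 0% = median of compound wells and 100% = wells with Aha-Tn7 blocking peptide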
Tn6 DDE conf – confirmation of inhibitors of Tn6 binding to human fibrin DD(E); shares compounds with DDE Tn6 FP inh; FP displacement of TRITC-Tn6 peptide from DD(E); 0% = per-plate median of test wells; inhibition, % at 8.3 µM; 680 tested, 10% active; AID 720631;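 active means inhibition above the mean of compounds lying within the control limits plus 3 SD, cut at about 16% in these data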;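 further: 100% = high control wells holding a competing inhibitor peptide at 10 µM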
* hit, by the source's call; · = no result shown; ! = not active in a repeat.

SMILES | SIAE inh | Tn7 DDE FP | DDE Tn6 FP inh | HTRA1 inh | ABHD4 inh | TCR CD3 inh | DDE Tn6 FP ctr | Tn6 DDE conf
Oc1ccc(N2CCN(C(=S)NCCc3ccccc3)CC2)cc1 | 7 | -6 | 16* | 12 | 27 | -9 | 8 | 12
CCOC(=O)N1CCN(C(=O)C[C@H]2C(=O)N(CCCOC)C3=CCCC[C@@]32C(=O)OCC)CC1 | 2 | -6 | 15* | · | 5 | · | 1 | 2
O=C(NCc1ccccc1)[C@@H]1CCCN1C(=O)[C@H]1CCCN1C(=O)c1ccc(F)cc1F | 4 | -2 | 7 | · | -1 | 9 | · | ·
O=C(COC(=O)CC1CC2CCC1C2)NC(=O)NCc1ccco1 (stereo not drawn) | 0 | 1 | 20* | 18 | -2 | 12 | 1 | -5
Cc1nn(-c2ccc(F)cc2)c2c1cc(C#N)c1nc3ccccc3n12 | 5 | -1 | 16* | -3 | 1 | 4 | 0 | -1
Cn1c(=O)n(C)c2cc(N3CCCC3)c(NC(=O)c3cccc(F)c3)cc21 | 16 | 6 | 15* | 4 | 6 | -2 | 6 | 1
Cn1cnnc1SCC(=O)Nc1ccc(S(=O)(=O)N2CCCC2)cc1 | -2 | 4 | 8 | -2 | 3 | 3 | · | ·
Fc1ccccc1-c1nnc2c3ccccc3nc(N3CCOCC3)n12 | 5 | 3 | 15* | -7 | -3 | 3 | -2 | -1
COC(=O)C(NC(=O)CSc1nc(N)cc(=O)[nH]1)c1ccccc1 (stereo not drawn) | -3 | -2 | 2 | 5 | 0 | -4 | · | ·
COc1ccc(CNc2nc3ccccc3n2C)c(OC)c1 | -2 | -7 | -4 | -6 | -4 | -3 | · | ·
Cc1ccc(NC(=O)[C@@H](Cc2ccccc2)NC(=O)[C@H]2O[C@@H](n3ccc(=O)[nH]c3=O)[C@H](O)[C@@H]2O)cc1C | 0 | 2 | -2 | · | -6 | 3 | · | ·
CCOc1ccc(S(=O)(=O)N(CC(=O)NCc2cccnc2)c2ccc(F)cc2)cc1 | -5 | 3 | 18* | 1 | 1 | 3 | -3 | -3
CCn1c(=O)c(=O)[nH]c2cc(C(=O)NC3CCCc4ccccc43)ccc21 (stereo not drawn) | -43 | 10 | 18* | -8 | -26 | -16 | -1 | -2
CC(=O)NCc1ccc(S(=O)(=O)NC(C(=O)O)C(C)C)cc1 (stereo not drawn) | 0 | 8 | 16* | 5 | 0 | -1 | -6 | -10
COC(=O)C1=C(C)N(Cc2ccccc2C(F)(F)F)C(=NCc2ccc3c(c2)OCO3)NC1c1ccccc1C(F)(F)F (stereo not drawn) | 0 | -4 | -6 | · | -5 | -1 | · | ·
N#Cc1ccc(Cn2ccc3ccc(-c4ccc5ccn(C(=O)c6ccccc6)c5c4)cc32)cc1 | -13 | -3 | 6 | · | -5 | · | · | ·
Cc1ccc(NC(=O)COC(=O)c2ccccc2F)cc1S(=O)(=O)N1CCCCC1 | -11 | 0 | 0 | -15 | -13 | 9 | · | ·
CCOc1ccc(CCN2C(=S)N([C@@H](Cc3ccc(O)cc3)CN3CCC[C@@H]3CN3C(=S)NC[C@@H]3CC(C)C)C[C@@H]2Cc2ccc(O)cc2)cc1 | -28 | 0 | 16* | · | -33 | 7 | 0 | -6
COc1cc2ccccc2cc1C(=O)N1CCN(c2ccccn2)CC1 | 4 | -2 | 4 | -10 | 3 | 6 | · | ·
Cc1ccc(C=Nn2c(-c3n[nH]c4c3CCC4)n[nH]c2=S)o1 | 4 | 3 | -4 | · | 0 | · | · | ·
COC(=O)C1=C(C)N(Cc2ccc(C(F)(F)F)cc2)C(=NCc2ccccc2C(F)(F)F)NC1c1ccccc1C(F)(F)F (stereo not drawn) | 3 | 3 | -6 | · | 0 | 3 | · | ·
c1ccc(-c2nc3ccccc3[nH]2)cc1 | -5 | -4 | 7 | -2 | 0 | 4 | · | ·
COC(=O)c1cccc(NC(=S)N2CCN(c3ccccc3F)CC2)c1 | -4 | 4 | 18* | 0 | -4 | 3 | 2 | -8
Cc1nc2ccc(N)cc2s1 | 9 | -2 | 15* | -3 | 3 | 6 | -5 | -9

Bioassay records deposited in PubChem BioAssay by The Scripps Research Institute Molecular Screening Center.
